Results from ChEMBL document CHEMBL4513216, “Probing the Open Global Health Chemical Diversity Library for Multistage-Active Starting Points for Next-Generation Antimalarials” (ACS Infect Dis, 2020).

Assay: Toxicity liver stage against HepG2, at 10uM
Format: cell-based
Parameters: test concentration 10 uM, cell line HepG2-A16-CD81EGFP
Settings: human, HepG2-A16-CD81EGFP cells; read-out: INHIBITION
Summary of the method: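 Uninfected HepG2-A16-CD81EGFP cells, 3 × 10^3 per well, 1536-well, plated on prespotted compound at 10 μM final, parasite-free screening media added to match infected plates; puromycin 10 μM positive, DMSO 0.5% negative; run in parallel with 48 h PbLuc assay at 37 °C, 5% CO2; viability by CellTiter-Glo luminescence, normalized to controls.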

Compound | cytotoxicity at 10 µM [%]
N#Cc1c(Cl)nsc1NCCN1CCOCC1 | 9.64
Cc1nnc(NCc2cccc(OCc3ccccn3)c2)c(C#N)c1C | 5.93
Cc1ccc(-c2cn3c(n2)CO[C@@H](CNCc2cccnc2)C3)cc1 | -105
Cn1cncc1-c1nnc([C@H]2CCN(Cc3cccnc3)C2)o1 | -4.39
CSc1ccc(CCNC(=O)Cc2c(C)n[nH]c2C)cc1 | 1.02
O=C(NCc1cccs1)NCC(O)(c1cccs1)C1CC1 (stereo not drawn) | 1.66
O=C(Cn1cccn1)N1CCC(Oc2ccc(C(F)(F)F)cn2)CC1 | 8.77
CNCc1cnc(Nc2ccccc2)nc1 | 1.38
NC(=O)c1ccc(NC(=O)Cn2cc(I)cn2)cc1 | 8.49
COc1cccc(C2SCC(=O)Nc3n[nH]cc32)c1OC(C)C (stereo not drawn) | 5.09
Cc1cc(O)c(OCC(=O)Nc2nc3c(s2)CCCC3)cn1 | 12.8
O=C(Cn1ccc2ccc(Cl)cc21)/N=c1\[nH]nc(C2CCCO2)s1 (stereo not drawn) | 10.8
Cc1oc(-c2nc(C#N)c(NC(C)(C)C)o2)cc1S(=O)(=O)N1CCCC1 | -0.699
COc1ccc(CNC(=O)c2nn(C)c3c2CS(=O)(=O)CC3)cc1 | 8.52
CCn1ccc(C(=O)Nc2ccc3c(c2)C(C)(C)C(=O)N3C)n1 | 12.2
Cc1ccc2nc(C)cc(NCCNS(=O)(=O)c3cccnc3)c2c1 | 13.5
Cc1cc(N2CCC(Cc3cccnc3)CC2)ncn1 | 1.96
Fc1cccc(OC2CCN(Cc3ncc[nH]3)CC2)c1 | -31.2
COCCNC(=O)C1(Cc2ccccc2-c2ccncc2)CCOCC1 | -26.3
CC(=O)N1CCCC(c2ccc(C(N)=O)cn2)C1 (stereo not drawn) | 5.07
O=C(NC1CCCc2nc(N3CCCCC3)ncc21)C1CCCC1 (stereo not drawn) | -2.05
O=C(c1cccs1)N1CCCC(c2cc(C(F)F)n3ncnc3n2)C1 (stereo not drawn) | -23.4
O=C(C1CCCCC1)N1CCC(n2nc(-c3ccco3)ccc2=O)CC1 | -16.6

Compound | cytotoxicity at 10 µM [%]
Cc1cncc(C2CCCN(C(=O)c3cnco3)C2)n1 (stereo not drawn) | -6.94
COCC(=O)N1CCCC1c1nccnc1Nc1nc(C)cs1 (stereo not drawn) | -3.36
Cc1cncc(C2CCCN(CC3CCC3)C2)n1 (stereo not drawn) | -7.41
Cc1cc(OCC(N)=O)ccc1NC(=O)C(C)Cc1ccccc1F (stereo not drawn) | -0.0944
COc1cccc(Cn2[nH]c(C)c3c(NC(=O)C(C)OC)nnc2-3)c1 (stereo not drawn) | -2.03
Cc1cnc(NS(=O)(=O)c2cccc(C#N)c2)s1 | 15
CC(=O)C(Cc1ccccc1)NC(=O)CSc1nncn1C (stereo not drawn) | 3.16
COc1cccc(CC(C)NC(=O)c2ccc(CNC(C)=O)cc2)c1 (stereo not drawn) | 7.21
COc1cccc(CC(C)NC(=O)NCc2ccn(C)c2)c1 (stereo not drawn) | 0.166
CCCN(C(=O)CN1CCN(CCO)CC1)C1=CCCCC1 | 6.45
COc1c(C2CCCN2c2ncnc3sccc23)c(C)nn1C (stereo not drawn) | 21.5
COc1c(C2CCCN2Cc2nnc(C3CC3)o2)c(C)nn1C (stereo not drawn) | -9.29
Cc1cccc(S(=O)(=O)NC2CCN(CC(F)(F)F)C2)c1 (stereo not drawn) | 0.741
O=C(NCC1CCOC1)c1cc(-c2cccc(Cl)c2)[nH]n1 (stereo not drawn) | -1.74
Cc1ccn(C)c(=O)c1NC(=O)N(C)Cc1cccc(OC(C)C)c1 | 2.29
Cc1nc(-c2ccc(S(=O)(=O)N3CCSC3)cc2)co1 | 17.2
CCNC(=O)CS(=O)(=O)NC1CCC(C)CC1 (stereo not drawn) | -4.57
COCc1nc2cc3c(cc2c(=O)o1)OCCCO3 | 1.19
COCCNC(=O)CCNC(=O)c1ccc(N2CCC(C)=N2)cc1 | 2.07
CNS(=O)(=O)CC(=O)N1CCCc2cc(C(C)C)ccc21 | 11.8
CN(C1CCN(C(=O)NCCc2ccc(F)cc2F)CC1)S(C)(=O)=O | 12.3
CCNC(=O)NCCc1csc(N2CCCC2)n1 | -4.63
CCN(C)C(=O)CCC(=O)c1cccs1 | 3.9

Compound | cytotoxicity at 10 µM [%]
CCn1cnnc1C1CCN(C(=O)c2cccc(N(C)C)c2)CC1 | 1.54
Cc1n[nH]c(C)c1C1CCCN1C(=O)Cc1cccc(F)c1 (stereo not drawn) | 4.8
Cn1cc(S(=O)(=O)N2CCCC2Cn2ccnc2)cc1C(N)=O (stereo not drawn) | 2.8
Cn1cc(CNC2CCOCC2)c(-c2cc3ccccc3o2)n1 | -45.1
Cc1ccc(C(=O)N(C)C)cc1NC(=O)COCC1CC1 | 2.95
CS(=O)(=O)c1nccn1Cc1ccncc1 | 14.5
Cc1ccc(CNc2ccccc2SCCC(N)=O)s1 | 10.6
CC(C)n1cnnc1C1CCCN(S(=O)(=O)CCCF)C1 (stereo not drawn) | 7.39
CC(C)OCc1noc(C2CCOC2)n1 (stereo not drawn) | 1.19
Cc1oc(-c2ccsc2)nc1CNC(C)Cn1cccn1 (stereo not drawn) | -9.81
COCC(=O)N1CCN(C(C)c2ncc(-c3ccccc3)o2)CC1 (stereo not drawn) | 5.66
CC(=O)Nc1cccc(Cn2nc(C)nc2C)c1 | -3.19
CC(NC(=O)Cn1cccnc1=O)c1ccc(OC(F)(F)F)cc1 (stereo not drawn) | 1.66
Cc1ccc(C(=O)NCCNC(=O)N(C)C(C)c2ccccn2)cc1 (stereo not drawn) | 7.97
CC(C)(C)OC(=O)CNC(=O)CCc1nnc(-c2ccsc2)o1 | -10.2
COc1cccc(CN(C)C(=O)CCC(=O)c2ccc(Cl)cc2)c1OC | -1.1
c1cc2nc(C3CCNCC3)nn2cc1NC1CCC1 | -98.8
O=C(NCc1ccccc1)N1CCc2ncnc(NC3CC3)c2CC1 | -100
O=C1NCCO[C@H]2CN(C(=O)CC3Cc4ccccc4C3)CC[C@@H]12 | -106
O=c1[nH][nH]cc1-c1ccnc(NCCCN2CCOCC2)n1 | 3.27
CC[C@H](C)Nc1nccc(-c2cnc3sc(C)cn3c2=O)n1 | -6.02
Cc1ncnc(NC(CC(C)(C)C)c2cccnc2)c1C (stereo not drawn) | 1.65
Cc1nc(C(=O)N2CCN(S(C)(=O)=O)[C@@H]3CS(=O)(=O)C[C@@H]32)cs1 | -9.19

Compound | cytotoxicity at 10 µM [%]
CC(C)(O)CCc1cccc(C(=O)N2CCC[C@H]2C(N)=O)c1 | 10.4
O=C(NCCc1noc(C2CCCO2)n1)c1cn2ccsc2n1 (stereo not drawn) | -4.4
CCCN1CCN(Cc2cccc(OC(C)C)c2)[C@H]2CS(=O)(=O)C[C@H]21 | 4.77
CC(C)c1cc(C(=O)N2CCCC(Cn3cc(CO)nn3)C2)on1 (stereo not drawn) | -6.27
O=C1NC(C(=O)NCc2cccnc2Oc2ccc(F)c(F)c2)CO1 (stereo not drawn) | -0.115
Cc1n[nH]c(C)c1-c1c(C#N)c(N)nc2c1CCc1[nH]ccc1-2 | 2.83
Cc1cc(C(=O)NCC2CCS(=O)(=O)C2)ccc1NC(=O)c1ccco1 (stereo not drawn) | 19
OCc1csc(N2CCCC(COc3cccc(F)c3)C2)n1 (stereo not drawn) | -0.176
Cc1cccc(CN2CCCC3(CCN(C4CCSCC4)C3)C2=O)c1 (stereo not drawn) | 2.55
CN(Cc1ccccc1)C1(C(=O)NC(C)(C)CO)Cc2ccccc2C1 | 0.603
CCNc1c(NC(=O)NC(C)C)c(=O)oc2ccccc12 | 1.1
CC(=O)Nc1ncc(S(=O)(=O)N2CCCC(C)C2)s1 (stereo not drawn) | 2.28
CCN(c1ccc(C(=O)N2CCCCC2)cc1)S(=O)(=O)CC | 1.85
CCOCCN1C[C@H](c2cccc(OC)c2)[C@@H](N)C1 | -0.786
CC(C)c1csc(C(=O)N2CCCC(Cn3cc(CO)nn3)C2)n1 (stereo not drawn) | 6.29
CCN(CC)C1COc2ccc(Br)cc2C1=O (stereo not drawn) | -7.16
CCn1cc(CNCc2ccc(C(=O)OC)cc2)c(C)n1 | -3.78
Cc1cnn(C2CCCN(C(=O)c3ccc4c(c3)CCC4)C2)c1 (stereo not drawn) | -4.81
Cc1nc(C)n(CC2CCCN2Cc2cccc3c2OCCO3)n1 (stereo not drawn) | -3.33
c1cnc(-c2nc(CN3CCCN(Cc4cccs4)CC3)cs2)nc1 | -7.66
CCOc1cc(C)nc(N2CCN(C(=O)c3cc[nH]n3)CC2)n1 | -8.21
CC1CN(C(=O)c2cccc(OCc3cscn3)c2)CCO1 (stereo not drawn) | -9.86
Cc1cc(C)c(CNC(=O)Cc2ccc3c(c2)CCCC3)c(=O)[nH]1 | -7.39

Compound | cytotoxicity at 10 µM [%]
Cn1ncc2c(=O)[nH]c(CN3CCc4ccccc4C3)nc21 | -2.72
CNS(=O)(=O)CCCN1CCCC1c1noc(C)n1 (stereo not drawn) | -4.38
COC(=O)CC(NC(=O)c1ccccc1OC)c1cccs1 (stereo not drawn) | 0.35
Cc1nc(C2CCCN(C(=O)c3cccc4c3OCO4)C2)sc1C (stereo not drawn) | -8.72
CCN(Cc1ccccc1Cl)Cn1nc(C)c2c(C)onc2c1=O | -2.34
CNS(=O)(=O)Cc1ccc(CNC(=O)c2ccc(C)[nH]c2=O)cc1 | -3.3
COc1ccc(CNC2CCCN(Cc3noc(C)n3)C2)cc1F (stereo not drawn) | -12.5
Cc1nc(C)n(CC2CCCN2Cc2nc(C3CC3)no2)n1 (stereo not drawn) | -12.5
CN(C)c1cc2c(nn1)CCN(C(=O)C1Cc3ccccc3S1)C2 (stereo not drawn) | -9.52
CCS(=O)(=O)N(C)C(=O)c1cc(C)n(-c2cccc(OC)c2)c1C | -2.35
Cc1cc(CN2CCN(CC(O)C(C)(C)C)CC2)no1 (stereo not drawn) | -14.8
Cc1nc(CN2CCCC(NCCOCC(F)(F)F)C2)no1 (stereo not drawn) | -11.1
CCc1n[nH]c(C2CN(C(=O)c3csnn3)CCO2)n1 (stereo not drawn) | -2.5
O=C(NCc1cccnc1)NC1CCC2(CCC(=O)N2CC2CC2)CC1 (stereo not drawn) | -114
CN(Cc1ccco1)Cc1cncc2c1CCN(S(C)(=O)=O)C2 | 2.11
c1cnc(NCc2nnn3c2CN(Cc2ccsc2)CCC3)nc1 | 10.8
Cn1ccnc1CN1CCN2C[C@H](Oc3ccccc3)C[C@H]2C1 | 7.14
Cc1ccc(C(=O)N2CCC3(CC2)CC(N2CCCC2)C3)cc1 | -0.77
CN1CCN(Cc2cccnc2)C(=O)C12CCN(C1CCOC1)CC2 (stereo not drawn) | -111
OCC1N(Cc2ccc(F)cc2)C2CCC1(O)CC2 (stereo not drawn) | 8.05
Cc1nc[nH]c1CN1C[C@H]2CC[C@@H](C1)N(C(=O)CCc1cnn(C)c1)C2 | -14.1
